Test results taken from ChEMBL document CHEMBL2390929, “New nitric oxide donating 1,2,4-triazole/oxime hybrids: synthesis, investigation of anti-inflammatory, ulceroginic liability and antiproliferative activities” (Bioorg Med Chem, 2013).

Tests used:
MDA-MB-468 = assay: Cytotoxicity against human MDA-MB-468 cells assessed as cell growth at 10^-5 M after 48 hrs by SRB assay; format: functional; details: MDA-MB-468, 48 h, read-out: Activity
Procedure, shortened: (§1)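 NCI 60-cell-line primary one-dose screen across nine tumour subpanels. Compound added at a single concentration of 10^-5 M and cultures incubated 48 h. Endpoint was sulforhodamine B protein staining read spectrophotometrically, with growth expressed as percent of untreated control cells.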

Hs-578T = assay: Cytotoxicity against human Hs578T cells assessed as cell growth at 10^-5 M after 48 hrs by SRB assay; format: functional; details: read-out: Activity; procedure, shortened: as §1
BT-549 = assay: Cytotoxicity against human BT549 cells assessed as cell growth at 10^-5 M after 48 hrs by SRB assay; format: functional; details: BT-549, 48 h, read-out: Activity; procedure, shortened: as §1
MDA-MB-231 = assay: Cytotoxicity against human MDA-MB-231 cells assessed as cell growth at 10^-5 M after 48 hrs by SRB assay; format: functional; details: MDA-MB-231, 48 h, read-out: Activity; procedure, shortened: as §1
SN12C = assay: Cytotoxicity against human SN12C cells assessed as cell growth at 10^-5 M after 48 hrs by SRB assay; format: functional; details: read-out: Activity
Procedure, shortened: (§2)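 NCI-60 one-dose screen across nine tumour subpanels. Each agent added once at 10^-5 M, cultures incubated 48 h. Endpoint is sulforhodamine B protein staining read spectrophotometrically. Output is percent growth of treated cells relative to untreated controls.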

ACHN = assay: Cytotoxicity against human ACHN cells assessed as cell growth at 10^-5 M after 48 hrs by SRB assay; format: functional; details: read-out: Activity; procedure, shortened: as §1
A498 = assay: Cytotoxicity against human A498 cells assessed as cell growth at 10^-5 M after 48 hrs by SRB assay; format: functional; details: A498, 48 h, read-out: Activity; procedure, shortened: as §1
786-0 = assay: Cytotoxicity against human 786-0 cells assessed as cell growth at 10^-5 M after 48 hrs by SRB assay; format: functional; details: 786-0, 48 h, read-out: Activity; procedure, shortened: as §1
OVCAR-4 = assay: Cytotoxicity against human OVCAR4 cells assessed as cell growth at 10^-5 M after 48 hrs by SRB assay; format: functional; details: OVCAR-4, 48 h, read-out: Activity; procedure, shortened: as §1
UACC-62 = assay: Cytotoxicity against human UACC62 cells assessed as cell growth at 10^-5 M after 48 hrs by SRB assay; format: functional; details: UACC-62, 48 h, read-out: Activity; procedure, shortened: as §2
IGROV-1 = assay: Cytotoxicity against human IGROV1 cells assessed as cell growth at 10^-5 M after 48 hrs by SRB assay; format: functional; details: IGROV-1, 48 h, read-out: Activity; procedure, shortened: as §1
SK-MEL-28 = assay: Cytotoxicity against human SK-MEL-28 cells assessed as cell growth at 10^-5 M after 48 hrs by SRB assay; format: functional; details: SK-MEL-28, 48 h, read-out: Activity; procedure, shortened: as §2
MDA-MB-435 = assay: Cytotoxicity against human MDA-MB-435 cells assessed as cell growth at 10^-5 M after 48 hrs by SRB assay; format: functional; details: MDA-MB-435, 48 h, read-out: Activity; procedure, shortened: as §1
M14 = assay: Cytotoxicity against human M14 cells assessed as cell growth at 10^-5 M after 48 hrs by SRB assay; format: functional; details: M14, 48 h, read-out: Activity; procedure, shortened: as §1
SNB-75 = assay: Cytotoxicity against human SNB75 cells assessed as cell growth at 10^-5 M after 48 hrs by SRB assay; format: functional; details: SNB-75, 48 h, read-out: Activity; procedure, shortened: as §2
HCT-15 = assay: Cytotoxicity against human HCT15 cells assessed as cell growth at 10^-5 M after 48 hrs by SRB assay; format: functional; details: HCT-15, 48 h, read-out: Activity; procedure, shortened: as §1
NCI-H460 = assay: Cytotoxicity against human NCI-H460 cells assessed as cell growth at 10^-5 M after 48 hrs by SRB assay; format: functional; details: NCI-H460, 48 h, read-out: Activity; procedure, shortened: as §1
NCI-H23 = assay: Cytotoxicity against human NCI-H23 cells assessed as cell growth at 10^-5 M after 48 hrs by SRB assay; format: functional; details: NCI-H23, 48 h, read-out: Activity; procedure, shortened: as §1
HOP-62 = assay: Cytotoxicity against human HOP62 cells assessed as cell growth at 10^-5 M after 48 hrs by SRB assay; format: functional; details: HOP-62, 48 h, read-out: Activity; procedure, shortened: as §1
K562 = assay: Cytotoxicity against human K562 cells assessed as cell growth at 10^-5 M after 48 hrs by SRB assay; format: functional; details: K562, 48 h, read-out: Activity; procedure, shortened: as §1
HL-60(TB) = assay: Cytotoxicity against human HL-60(TB) cells assessed as cell growth at 10^-5 M after 48 hrs by SRB assay; format: functional; details: HL-60, 48 h, read-out: Activity
Procedure, shortened: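 NCI 60-cell-line one-dose screen: compound added to cultures at a single concentration of 10^-5 M, incubated 48 h. End point by sulforhodamine B protein staining, read spectrophotometrically. Value is percent growth of treated cells relative to untreated control cells.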

Rattus norvegicus [1] = assay: Antiinflammatory activity in albino rat assessed as inhibition of carrageenan-induced paw edema at 0.28 mmol/kg, po after 4 hrs relative to control; format: functional
Procedure, shortened: (§3)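 Adult male albino rats (120–140 g), four per group, fasted 24 h with water allowed. Test agent suspended in 0.5% w/v aqueous CMC and given orally at 0.28 mmol/kg; controls received CMC alone. After 30 min, 0.1 mL fresh 1% carrageenan in saline was injected subplantar into the right hind paw and saline into the left. Paw thickness was measured by Vernier caliper; % inhibition = [(VR−VL)control − (VR−VL)treated]/(VR−VL)control ×100. Mean ± SEM, one-way ANOVA.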

Rattus norvegicus [2] = assay: Antiinflammatory activity in albino rat assessed as inhibition of carrageenan-induced paw edema at 0.28 mmol/kg, po after 3 hrs relative to control; format: functional; procedure, shortened: as §3
Rattus norvegicus [3] = assay: Antiinflammatory activity in albino rat assessed as inhibition of carrageenan-induced paw edema at 0.28 mmol/kg, po after 2 hrs relative to control; format: functional; procedure, shortened: as §3
Rattus norvegicus [4] = assay: Antiinflammatory activity in albino rat assessed as inhibition of carrageenan-induced paw edema at 0.28 mmol/kg, po after 1 hr relative to control; format: functional; procedure, shortened: as §3
[5] = Induction of nitric oxide release in phosphate buffer at pH 7.4 at 0.1 mM after 6 hrs by Griess method in presence of 0.5 mM of N-acetylcysteine; format: physicochemical; details: pH 7.4, 6 h, 100 µM
Procedure, shortened: (§4)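 Compound in DMF diluted to final 10^-4 M in 1:1 50 mM phosphate buffer pH 7.4/MeOH with 5×10^-4 M N-acetylcysteine, 37 °C. Aliquot mixed with Griess reagent, 10 min at room temperature, A546 read. Nitrite quantified against sodium nitrite standards (10–80 nmol/mL); NO expressed as mol/mol. n = 4 reaction mixtures per compound.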

[6] = Induction of nitric oxide release in phosphate buffer at pH 7.4 at 0.1 mM after 2 hrs by Griess method in presence of 0.5 mM of N-acetylcysteine; format: physicochemical; details: pH 7.4, 2 h, 100 µM; procedure, shortened: as §4
[7] = Induction of nitric oxide release in phosphate buffer at pH 7.4 at 0.1 mM after 3 hrs by Griess method in presence of 0.5 mM of N-acetylcysteine; format: physicochemical; details: pH 7.4, 3 h, 100 µM; procedure, shortened: as §4
[8] = Induction of nitric oxide release in phosphate buffer at pH 7.4 at 0.1 mM after 1 hr by Griess method in presence of 0.5 mM of N-acetylcysteine; format: physicochemical; details: pH 7.4, 1 h, 100 µM; procedure, shortened: as §4

SMILES | growth at 10 µM (MDA-MB-468) [%] | growth at 10 µM (Hs-578T) [%] | growth at 10 µM (BT-549) [%] | growth at 10 µM (MDA-MB-231) [%] | growth at 10 µM (SN12C) [%] | growth at 10 µM (ACHN) [%] | growth at 10 µM (A498) [%] | growth at 10 µM (786-0) [%] | growth at 10 µM (OVCAR-4) [%] | growth at 10 µM (UACC-62) [%] | growth at 10 µM (IGROV-1) [%] | growth at 10 µM (SK-MEL-28) [%] | growth at 10 µM (MDA-MB-435) [%] | growth at 10 µM (M14) [%] | growth at 10 µM (SNB-75) [%] | growth at 10 µM (HCT-15) [%] | growth at 10 µM (NCI-H460) [%] | growth at 10 µM (NCI-H23) [%] | growth at 10 µM (HOP-62) [%] | growth at 10 µM (K562) [%] | other results
COc1ccc(-c2nnc(SC/C(=N/O)c3ccccc3)n2-c2ccccc2)cc1OC | 107 | 105 | 92.4 | 87.5 | 94.5 | 95.4 | 94.2 | 102 | 90.4 | 89.5 | 106 | 113 | 109 | 98.9 | 91.4 | 98.3 | 114 | 98 | 99.2 | 88.7 | growth at 10 µM (HL-60(TB)): 68.2%; inhibition in vivo at 280 µmol/kg (Rattus norvegicus [1]): 81%; inhibition in vivo at 280 µmol/kg (Rattus norvegicus [2]): 67%; inhibition in vivo at 280 µmol/kg (Rattus norvegicus [3]): 61%; inhibition in vivo at 280 µmol/kg (Rattus norvegicus [4]): 55%; Activity [5]: 0.17 mol/mol; Activity [6]: 0.17 mol/mol; Activity [7]: 0.18 mol/mol; Activity [8]: 0.15 mol/mol
COc1cc(-c2nnc(SC/C(=N/O)c3ccccc3)n2-c2ccccc2)cc(OC)c1OC | 119 | 103 | 85.3 | 93.7 | 95.8 | 99.3 | 98.4 | 94.7 | 84.8 | 84 | 99 | 90.3 | 104 | 108 | 84.5 | 99.1 | 110 | 92.5 | 101 | 85.2 | growth at 10 µM (HL-60(TB)): 81.1%; inhibition in vivo at 280 µmol/kg (Rattus norvegicus [1]): 76%; inhibition in vivo at 280 µmol/kg (Rattus norvegicus [2]): 64%; inhibition in vivo at 280 µmol/kg (Rattus norvegicus [3]): 61%; inhibition in vivo at 280 µmol/kg (Rattus norvegicus [4]): 61%; Activity [5]: 0.15 mol/mol; Activity [6]: 0.11 mol/mol; Activity [7]: 0.12 mol/mol; Activity [8]: 0.07 mol/mol
CCn1c(SC/C(=N/O)c2ccccc2)nnc1-c1ccc(OC)c(OC)c1 | 111 | 92.6 | 134 | 104 | 99.5 | 103 | 92.3 | 115 | 97.5 | 95.5 | 106 | 103 | 116 | 126 | 90.3 | 105 | 105 | 102 | 85.9 | 93.4 | growth at 10 µM (HL-60(TB)): 95.8%; inhibition in vivo at 280 µmol/kg (Rattus norvegicus [1]): 82%; inhibition in vivo at 280 µmol/kg (Rattus norvegicus [2]): 71%; inhibition in vivo at 280 µmol/kg (Rattus norvegicus [3]): 67%; inhibition in vivo at 280 µmol/kg (Rattus norvegicus [4]): 61%; Activity [5]: 0.2 mol/mol; Activity [6]: 0.13 mol/mol; Activity [7]: 0.2 mol/mol; Activity [8]: 0.06 mol/mol
